Laboratory results reported in ChEMBL document CHEMBL3244390, “New antiarrhythmic agents. 1. Primary alpha-amino anilides” (J Med Chem, 1979).

Columns and labels:
Mus musculus [1] = assay: Toxicity in Swiss albino mouse assessed as induction of convulsions at 100 mg/kg, sc relative to control; type: organism-based; design: dose 100 mg/kg, route subcutaneous; details: in vivo
Summary of the method: (§1)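 Single preliminary dose of 100 mg/kg. Mice (18–25 g) were watched for overt CNS toxicity signs, including convulsions, ataxia and loss of righting reflex, during the 20 min between treatment and exposure to CHCl3 vapor.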

Mus musculus [2] = assay: Toxicity in Swiss albino mouse assessed as induction of ataxia at 100 mg/kg, sc relative to control; type: organism-based; design: dose 100 mg/kg, route subcutaneous; details: in vivo; summary of the method: as §1
Mus musculus [3] = assay: Antiarrhythmic activity in Swiss albino mouse assessed as protection against chloroform-induced fibrillation at 100 mg/kg, sc relative to control; type: functional, Heart; details: route subcutaneous
Summary of the method: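 Mice (18–25 g) were dosed and exposed to CHCl3 vapor 20 min later until respiration ceased. Presence or absence of ventricular fibrillation was judged through the opened thorax, and protection was scored as the fraction of animals free of fibrillation. A preliminary 100 mg/kg dose was used to estimate doses for the full screen.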

Mus musculus [4] = assay: Antiarrhythmic activity in sc dosed Swiss albino mouse assessed as protection against chloroform-induced fibrillation relative to control; type: functional; details: Heart
Summary of the method: (§2)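 Mice (18–25 g) were dosed and observed for signs of toxicity. Twenty minutes after dosing they were exposed to CHCl3 vapor until respiration ceased, and ventricular fibrillation was scored by inspecting the opened thorax.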

Mus musculus [5] = assay: Toxicity in Swiss albino mouse assessed as induction of loss of righting reflex at 100 mg/kg, sc relative to control; type: organism-based; design: dose 100 mg/kg, route subcutaneous; details: in vivo; summary of the method: as §1
Mus musculus [6] = assay: Antiarrhythmic activity in sc dosed Swiss albino mouse assessed as protection against chloroform-induced fibrillation relative to lidocaine; type: functional, Heart; summary of the method: as §2
Canis familiaris [7] = assay: Antiarrhythmic activity in coronary ligated dog assessed as reduction of mean arterial blood pressure at 0.5 mg/kg, iv measured for 5 mins relative to control; type: functional, Canis lupus familiaris, Artery
Canis familiaris [8] = assay: Antiarrhythmic activity in coronary ligated dog assessed as reduction of ventricular ectopic beats to <5% of total ventricular beats at 0.5 mg/kg, iv measured for 5 mins relative to control; type: functional, Canis lupus familiaris, Heart; design: scale not given: the % may be the effect or the level left
[9] = Half life in dog; type: ADME, organism-based, Canis lupus familiaris; details: in vivo
Canis familiaris [10] = assay: Toxicity in iv dosed coronary ligated dog assessed as concentration required to cause convulsions; type: organism-based, Canis lupus familiaris; details: in vivo
Summary of the method: (§3)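 Clearing was defined as less than 5% ectopic beats for 5 min, and the infusion was shut off at clearing or when toxicity appeared. Doses are in mmol/kg, reported as means with standard deviations over the experiments.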

Canis familiaris [11] = assay: Antiarrhythmic activity in iv dosed coronary ligated dog assessed as concentration required to reduce ventricular ectopic beats to <5% of total ventricular beats measured for 5 mins; type: functional, Canis lupus familiaris, Heart; summary of the method: as §3
Canis familiaris [12] = assay: Toxicity in iv dosed coronary ligated dog assessed as concentration required to cause mortality measured 87 mins after end of infusion; type: organism-based, Canis lupus familiaris; details: in vivo, 1.45 h
Summary of the method: (§4)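 Dogs with ventricular arrhythmias from coronary artery ligation (Harris method) received drug by infusion, with the ectopic beat incidence monitored. Clearing was defined as less than 5% ectopic beats for 5 min. Infusion was stopped at clearing or when toxicity was observed. The dose was recorded at the time of the endpoint. Mortality was noted, including death after the end of infusion.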

Canis familiaris [13] = assay: Antiarrhythmic activity in coronary ligated dog assessed as reduction of ventricular rates at 0.5 mg/kg, iv measured for 5 mins relative to control; type: functional, Canis lupus familiaris, Heart
Canis familiaris [14] = assay: Toxicity in iv dosed coronary ligated dog assessed as concentration required to cause mortality; type: organism-based, Canis lupus familiaris; details: in vivo; summary of the method: as §4
[15] = Oral bioavailability in dog; type: ADME, organism-based, Canis lupus familiaris; details: in vivo
[16] = Half life in human; type: ADME, organism-based; details: in vivo

SMILES	Activity (Mus musculus [1]) [%]	Activity (Mus musculus [2]) [%]	Activity (Mus musculus [3]) [%]	ED50 (Mus musculus [4]) [µmol/kg]	Activity (Mus musculus [5]) [%]	Ratio ED50 (Mus musculus [6])	Activity (Canis familiaris [7]) [Torr]	Activity (Canis familiaris [8]) [%]	half-life [9] [h]	Activity (Canis familiaris [10]) [mmol/kg]	Activity (Canis familiaris [11]) [mmol/kg]	Activity (Canis familiaris [12]) [mmol/kg]	Activity (Canis familiaris [13]) [bpm]	Activity (Canis familiaris [14]) [mmol/kg]	bioavailability [15] [%]	half-life [16] [h]
Cc1cc(C)c(NC(=O)CN)c(C)c1.Cl	80	100	10	790	0	0.3										
Cc1cccc(C)c1NC(=O)CN.Cl	0	0	10	900	0	0.3	85	0	3.7	0.48	0.48	0.56	123			
Cc1cccc(C)c1NC(=O)C(N)c1ccccc1.Cl (stereo unspecified)	100	100	80	220	100	1.2										
CCc1cccc(CC)c1NC(=O)C(N)CC.Cl (stereo unspecified)	100	100	100	230	0	1.2										
CCc1cccc(CC)c1NC(=O)C(C)N.Cl (stereo unspecified)	10	100	20	530	0	0.5	140	2		0.23	0.26		124	0.45		
Cc1cccc(C)c1NC(=O)[C@@H](C)N.Cl	0	70	10	930	0	0.3	105	0		0.21	0.31		123			
CCC(N)C(=O)Nc1c(C)cccc1C.Cl (stereo unspecified)									1.5							
CCc1cccc(CC)c1NC(=O)CN.Cl	0	100	10	1200	0	0.2										
CCc1cccc(C)c1NC(=O)CN.Cl	0	100	20	1300	0	0.2										
Cc1cccc(C)c1NC(=O)[C@H](C)N.Cl	0	0	0	3100	0	0.1	85	0			0.11		99			
CCN(CC)CC(=O)Nc1c(C)cccc1C.Cl	100	100	100	260	100		101	4		0.27	0.21		133			
Cc1cccc(C)c1NC(=O)C(C)N.Cl (racemic) [TOCAINIDE HYDROCHLORIDE]	0	10	20	1300	0	0.2	108	2	4.7	0.3	0.32		148		80	11
